Reference: article PMC3038628 (Journal of molecular biology, 2010)

What was measured:
[1] = molecular target: α-tocopherol transfer protein (α-TTP); details: cited from earlier work
[2] = FRET assay of NBD-Toc transfer from α-TTP variants to LUVs; assay type: biochemical
Summary of the method: (§1)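 Each protein (4 μM) was preloaded with 0.45 μM NBD-Toc for 15 min in SET buffer (pH 7.4). It was then stopped-flow mixed at room temperature with 200 μM acceptor vesicles of 97% liver PC and 3% TRITC-PE (finals 0.225 μM, 2 μM, 100 μM). Vesicles were sonicated SUVs (~60 nm) or extruded LUVs (150 nm). NBD quench was normalised to initial fluorescence and fitted single-exponentially.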

Filtration = assay type: binding; details: compared with wild type
Summary of the method: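 Recombinant α-TTP (31.5 μg) was incubated with increasing concentrations of sonicated SUVs or extruded 150 nm LUVs in SET buffer for 30 min at room temperature. Mixtures were spun through 100 kDa-cutoff filters at 10,000g for 20 min to separate vesicle-bound from free protein. Protein was resolved on gels, stained with colloidal Coomassie and quantified by band densitometry.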

[3] = FRET assay of NBD-Toc transfer from α-TTP variants to SUVs; assay type: biochemical
Summary of the method: as §1

[4] = Dual polarization interferometry of protein adsorption to immobilized bilayer; assay type: binding
Summary of the method: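 Recombinant α-TTP (E. coli BL21(DE3), glutathione affinity, thrombin-cleaved) was dialysed 1 h at 4 °C into pH 7.4 phosphate/137 mM NaCl buffer. It was injected at 25 μl/min for 8 min over a 90:10 DOPC:DOPS bilayer on a silicon oxynitride chip at 20 °C. Adsorbed mass was measured at 0.5 and 1.0 μM in quadruplicate, two channels each. Kd came from fitting Bmax against concentration.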

HepG2 cells = assay: α-TTP-induced secretion of NBD-tocopherol from cultured hepatocytes; assay type: cell-based, Human; details: transiently transfected HepG2; NBD-Toc fluorescence
Summary of the method: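 HepG2/C3A cells on collagen-coated coverslips (DMEM, 10% FBS) were transiently transfected with α-TTP variants in pcDNA3.1, with mock controls. At 30 h they received 5 μM lipoprotein-complexed NBD-tocopherol for 16–18 h at 37 °C, then 4 h in normal medium for secretion. Cells were fixed, permeabilised and DAPI-stained. NBD fluorescence was imaged at 40× over >14 fields per slide, normalised to cell number; expression was checked by Western blot.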

[5] = PC vesicles, 0.225 μM NBD-Toc, 2 μM α-TTP, 100 μM vesicles, room temperature

Molecule | Kd [1] [nM] | Rate of NBD-Toc transfer to LUV, Rate [2, 5] [s⁻¹] | Rate of NBD-Toc transfer to LUV, Rate^mut/Rate^wt ([2]; relative to wild type) [%] | Vesicle binding to SUVs (in words) (Filtration) | Rate of NBD-Toc transfer to SUV, Rate [3, 5] [s⁻¹] | Reduction of rate of transfer to SUVs ([3]; reduction relative to wild type) [%] | Rate of NBD-Toc transfer to SUV, Rate^mut/Rate^wt ([3]; relative to wild type) [%] | Ads^mut/Ads^wt (0.50 μM injection) ([4]; 0.50 μM protein injection) | Ads^mut/Ads^wt (1.0 μM injection) ([4]; 1.0 μM protein injection) | Inhibition of tocopherol secretion as compared to the wild-type TTP (HepG2 cells) [fold]
Cc1c(C)c2c(c(C)c1O)CC[C@@](C)(CCC[C@H](C)CCC[C@H](C)CCCC(C)C)O2 [α-tocopherol] | ~25 |  |  |  |  |  |  |  |  | 
F169A: α-TTP mutant, Phe169 to Ala (protein, UniProt P49638 1-278, looked up, variant F169A) Alpha-tocopherol transfer …: MAEARSQPSAGPQLNALPDHSPLLQPGLAALRRRAREAGVPLAPLPLTDSFLLRFLRARDFDLDLAWRLLKNYYKWRAECPEISADLHPRSIIGLLKAGYHGVLRSRDPTGSKVLIYRIAHWDPKVFTAYDVFRVSLITSELIVQEVETQRNGIKAIFDLEGWQFSHAAQITPSVAKKIAAVLTDSFPLKVRGIHLINEPVIFHAVFSMIKPFLTEKIKERIHMHGNNYKQSLLQHFPDILPLEYGGEEFSMEDICQEWTNFIMKSEDYLSSISESIQ |  | 0.008 ± 0.002 | 48 | diminished vesicle binding | 0.067 ± 0.006 | 47 | 53 | 0.33 | 0.51 | 2
